This note sets out measurements from ChEMBL document CHEMBL1141876, “Quinols as novel therapeutic agents. 2.(1) 4-(1-Arylsulfonylindol-2-yl)-4-hydroxycyclohexa-2,5-dien-1-ones and related agents as potent and selective antitumor agents” (2005).

Where only a bound is given, the exact number is not on record here.

In general, GI50 refers to the concentration that inhibits growth by half. Read a low GI50 as more potent growth inhibition.

Holding throughout (type): functional
Experiment [1] relates to Panel NCI-60 (60 carcinoma cell lines). Nature of the experiment: Mean in vitro GI50 value against 60 human cancer cell line was determined.
Another experiment has as its system RXF 393. Kind of experiment: Mean in vitro LC50 value against human RXF 393 cell line was determined. The following applies: read-out: LC50 (the source's name). The method in brief: (§1)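 NCI 60-cell-line screen. Cells seeded at densities suited to each line's growth and left drug-free for 24 h. Agents then added at five 10-fold dilutions, top concentration 100 μM, for 48 h. Cellular protein measured by sulforhodamine B colorimetry. LC50 read from these curves; for line 1 it is averaged across the 60 lines.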

The next experiment relates to HCT-116. Nature of the experiment: Mean in vitro LC50 value against human HCT116 cell line was determined. The following applies: read-out: LC50 (the source's name). The method in brief: as §1
Experiment [2] deals with Panel NCI-60 (60 carcinoma cell lines). Nature of the experiment: Mean in vitro LC50 value against 60 human cancer cell line was determined. The conditions noted are these: read-out: LC50 (the source's name). The method in brief:
as §1

The subject of a further experiment is U-251. Nature of the experiment: Mean in vitro LC50 value against human U251 cell line was determined. The conditions noted are these: read-out: LC50 (the source's name). The method in brief:
as §1

The next experiment relates to UO-31. Kind of experiment: Mean in vitro LC50 value against human UO-31 cell line was determined. The conditions noted are these: read-out: LC50 (the source's name). The method in brief: as §1
The next experiment relates to CAKI-1. Kind of experiment: Mean in vitro LC50 value against human CAKI-1 cell line was determined. The conditions noted are these: read-out: LC50 (the source's name). The method in brief:
as §1

The subject of a further experiment is LOX IMVI. Kind of experiment: Mean in vitro LC50 value against human LOX IMVI cell line was determined. The conditions noted are these: read-out: LC50 (the source's name). The method in brief: as §1
The test system of a further experiment is ACHN. Kind of experiment: Mean in vitro LC50 value against human ACHN cell line was determined. The following applies: read-out: LC50 (the source's name). In outline:
as §1

The next experiment has as its system UACC-62. Nature of the experiment: Mean in vitro LC50 value against human UACC-62 cell line was determined. The conditions noted are these: read-out: LC50 (the source's name). In outline: as §1

`O=C1C=CC(O)(c2nc3ccccc3s2)C=C1` yielded a concentration for 50% growth inhibition (GI50) in experiment [1] of 0.23 µM. Also, the CC50 in the experiment on RXF 393 stood at 0.58 µM; with HCT-116 it was 0.43 µM; in experiment [2], 3.39 µM.

In [1], `CC(C)c1cc(C(C)C)c(S(=O)(=O)n2c(C3(O)C=CC(=O)C=C3)cc3ccccc32)c(C(C)C)c1` displayed a GI50 of 0.43 µM. Also, the CC50 in the experiment on RXF 393 was 0.78 µM; in the experiment on HCT-116, 0.55 µM; in experiment [2], 11.2 µM.

Compound `O=C1C=CC(O)(c2cc3ccccc3[nH]2)C=C1` registered a GI50 in experiment [1] of 1.38 µM. The CC50 turned out to be 3.39 µM in the experiment with RXF 393, 5.13 µM in the experiment on HCT-116 and 24 µM in [2].

Regarding `O=C1C=CC(O)(c2cc3ccccc3n2S(=O)(=O)c2ccc3ccccc3c2)C=C1`, in experiment [1], the GI50 was found to be 0.19 µM. Besides, the CC50 in the experiment with HCT-116 is 0.37 µM; in the experiment with U-251, 0.51 µM; in [2], 5.62 µM.

Compound `O=C1C=CC(O)(c2cc3ccccc3n2S(=O)(=O)c2ccc(F)cc2)C=C1` gave a GI50 in experiment [1] of 0.23 µM. For the same compound, the CC50 is 0.36 µM in the experiment on HCT-116, 7.76 µM in experiment [2] and 0.63 µM in the experiment with UO-31.

On to `O=C1C=CC(O)(c2cc3ccccc3n2S(=O)(=O)c2ccccc2)C=C1`, for which, in experiment [1], the GI50 is 0.039 µM. Also, the CC50 in experiment [2] turned out to be 2.95 µM; in the experiment on CAKI-1, 0.053 µM.

The compound `Cc1ccc(S(=O)(=O)n2c(C3(O)C=CC(=O)C=C3)cc3ccccc32)cc1` gave a GI50 in [1] of 0.11 µM. Besides, the CC50 with LOX IMVI is 0.23 µM; with HCT-116, 0.048 µM; in experiment [2] it was 7.24 µM.

Compound `COc1ccc2c(c1)cc(C1(O)C=CC(=O)C=C1)n2S(=O)(=O)c1ccccc1` showed a GI50 in experiment [1] of 0.13 µM. In addition, the CC50 in the experiment on LOX IMVI came out at 0.47 µM; in experiment [2], 6.17 µM; with ACHN, 0.45 µM.

Compound `O=C1C=CC(O)(c2nc3ccccc3[nH]2)C=C1` showed a GI50 in [1] of 0.87 µM. Moreover, the CC50 in the experiment on UACC-62 was 1.41 µM; in the experiment on HCT-116, 1.86 µM; in experiment [2], 13.2 µM.

In experiment [1], `COc1ccc(S(=O)(=O)n2c(C3(O)C=CC(=O)C=C3)cc3ccccc32)cc1` registered a GI50 of 0.16 µM. Moreover, the CC50 in the experiment with LOX IMVI was 0.38 µM; in the experiment with HCT-116, 0.11 µM; in experiment [2], 6.31 µM.

`O=C1C=CC(O)(c2cc3ccccc3n2S(=O)(=O)c2ccccc2)c2ccccc21` (stereo not given) yielded a GI50 in experiment [1] of 0.45 µM. The values for the CC50 (in the experiment on LOX IMVI; in the experiment on HCT-116; in [2]) were 0.78 µM, 0.79 µM and 7.76 µM, respectively.

The compound `O=C1C=CC(O)(c2cc3ccc(F)cc3n2S(=O)(=O)c2ccccc2)C=C1` yielded a GI50 in experiment [1] of 0.016 µM. In addition, the CC50 is less than 0.01 µM with HCT-116, 2.24 µM in experiment [2] and 0.02 µM in the experiment with ACHN.

`Cc1ccc(S(=O)(=O)n2c(C3(O)C=CC(=O)c4ccccc43)cc3ccccc32)cc1` (stereo not given) registered a GI50 in experiment [1] of 0.39 µM. In addition, the CC50 in the experiment with LOX IMVI is 0.72 µM; in the experiment with HCT-116, 0.45 µM; in [2], 5.62 µM.

In experiment [1], `O=C1C=CC(O)(c2cc3cc(F)ccc3n2S(=O)(=O)c2ccccc2)C=C1` displayed a GI50 of 0.066 µM. In addition, the results for the CC50 (with LOX IMVI; with HCT-116; in experiment [2]) were 0.063 µM, 0.05 µM and 3.23 µM, respectively.
